# Bioassay records: PubChem BioAssay, several laboratories
# TRPC4 agonist – activators of mouse TRPC4 channel, primary screen, Fluo4 calcium, HEK293 TRPC4beta/mu-opioid cells; Short transient receptor potential channel 4 (Mus musculus), Q9QUQ5; B-score at 10 µM; AID 2237, 2010; Fluo4 calcium fluorescence; active compounds read high; hit rate 0.49% among 310,000;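 active means B-score above 5 SD of library B-scores, and initial fluorescence ratio not above library mean plus 5 SD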;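 further: positive B-score marks a calcium rise read as TRPC4 activation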
#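 Assay system: HEK293 stable line with TRPC4beta plus mu-opioid receptor. Times: dye 45 min RT, read 110 s. Measured by: kinetic Fluo4 calcium fluorescence. Measure: B score of integrated ratio. Controls: assay buffer as low control, maximal DAMGO as high control.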
# TRPC4 block – inhibitors of mouse TRPC4 channel, primary screen, Fluo4 calcium, HEK293 TRPC4beta/mu-opioid cells | B-score at 10 µM | Short transient receptor potential channel 4 (Mus musculus), Q9QUQ5 | AID 2247, 2010 | hit rate 0.39% among 300,000 | DAMGO-evoked Fluo4 calcium flux; active compounds read low;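 active means B-score over 3 SD under the library average, no early fluorescence shift, positive overall ratio signal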
#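 Assay system: HEK293 cells with stable TRPC4beta plus mu-opioid receptor expression. Dosing: single dose. Measured by: Fluo4 Ca2+ flux fluorescence. Also added: DAMGO in two steps, submaximal then maximal. Read-out: B score from integrated Fluo4 fluorescence ratio.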
# TRPC4 potent – positive allosteric modulators of TRPC4, primary screen, cell-based, mouse TRPC4beta, HEK293 mu-opioid, Fluo-4 calcium; DAMGO EC20, Fluo-4 Ca2+ flux; active compounds read high; B-score at 10 µM; AID 2227, 2009; Short transient receptor potential channel 4 (Mus musculus), Q9QUQ5; hit rate 0.42% among 310,000;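 active means B-score of calcium response area above 5 SD of library B-scores, with initial fluorescence ratio within 5 SD of library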
# TRPC6 inhibitor – mouse TRPC6 channel inhibitors, primary screen, cell-based, HEK293, membrane potential dye | B-score at 10 µM | AID 2553, 2010 | hit rate 1.1% among 310,000 | ACh-evoked depolarization; active compounds read low;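 active means B-score under library mean minus 3 SD, initial fluorescence not abnormally high, positive integrated signal ratio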;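 further: B-score derived from integrated fluorescence ratio over the kinetic read; more negative B-score means stronger inhibition of depolarization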
# TRPC6 act – mouse TRPC6 channel activators, primary screen, cell-based, HEK293, membrane potential dye; Short transient receptor potential channel 6 (Mus musculus), Q61143; B-score at 10 µM; HEK293-TRPC6 membrane potential dye fluorescence; active compounds read high; hit rate 0.13% among 310,000;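 active means B-score of the integrated fluorescence ratio above library mean plus 3 SD, and starting fluorescence ratio within library mean plus 5 SD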;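 further: higher score means more depolarization so channel activation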
# Pemphigus Ab inh – inhibitors of pemphigus antibody binding to DSG3, primary screen, biochemical, bead-based, flow cytometry, scFv-GFP; Desmoglein-3 (Homo sapiens), P32926; DSG3-coupled beads, scFv-anti-DSG3-GFP binding; active compounds read low; binding (percent of control), % at 10 µM; hit rate 0.48% among 310,000; AID 588358, 2011;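 active means binding more than 3 SD below its plate's average and above zero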;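 further: hits lower antibody fragment binding to DSG3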
# Target sequence (P32926 whole entry, looked up, the tested form may be a part): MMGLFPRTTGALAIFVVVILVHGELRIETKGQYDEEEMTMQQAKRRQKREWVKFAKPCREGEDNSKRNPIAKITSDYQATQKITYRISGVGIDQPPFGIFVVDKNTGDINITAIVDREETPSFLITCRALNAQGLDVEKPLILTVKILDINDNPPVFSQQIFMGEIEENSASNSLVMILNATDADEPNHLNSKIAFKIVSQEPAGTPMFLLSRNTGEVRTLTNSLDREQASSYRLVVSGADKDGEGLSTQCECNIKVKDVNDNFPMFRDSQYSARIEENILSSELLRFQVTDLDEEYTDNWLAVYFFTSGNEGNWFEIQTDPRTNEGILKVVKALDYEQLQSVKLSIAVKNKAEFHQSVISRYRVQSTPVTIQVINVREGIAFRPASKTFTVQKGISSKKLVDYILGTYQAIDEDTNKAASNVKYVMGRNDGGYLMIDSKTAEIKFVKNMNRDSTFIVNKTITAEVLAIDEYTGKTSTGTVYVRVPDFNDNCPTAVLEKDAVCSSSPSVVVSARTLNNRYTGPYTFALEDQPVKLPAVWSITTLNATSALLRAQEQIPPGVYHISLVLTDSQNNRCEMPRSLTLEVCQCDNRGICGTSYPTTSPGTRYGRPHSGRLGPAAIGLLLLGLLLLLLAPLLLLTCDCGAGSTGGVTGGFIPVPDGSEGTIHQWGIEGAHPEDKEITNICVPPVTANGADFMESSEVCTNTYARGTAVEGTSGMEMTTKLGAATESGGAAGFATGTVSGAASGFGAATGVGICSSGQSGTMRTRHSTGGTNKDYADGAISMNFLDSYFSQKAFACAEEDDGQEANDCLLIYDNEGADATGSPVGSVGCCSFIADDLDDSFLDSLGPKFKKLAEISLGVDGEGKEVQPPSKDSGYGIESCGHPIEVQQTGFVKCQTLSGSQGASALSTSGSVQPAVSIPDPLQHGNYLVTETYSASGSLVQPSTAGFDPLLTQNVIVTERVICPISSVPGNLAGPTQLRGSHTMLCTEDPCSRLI
# TRPC4 sel inh 2 – second check of whether TRPC6 inhibitors also affect mouse TRPC4 | hit rate 42% among 920 | HEK293 TRPC4/MOR, membrane potential dye fluorescence; channel activated by saturating DAMGO dose | shares compounds with TRPC6 inhibitor | inhibition, % at 10 µM;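 active means compounds whose fluorescence signal differed from control wells by over 3 SD, either direction, in both duplicate plates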
# TRPC4 spec – mouse TRPC4 modulation by TRPC6 hits, confirmation, selectivity assay for TRPC6 inhibitor project, cell-based, HEK293 TRPC4/mu-opioid, membrane potential dye | shares compounds with TRPC6 inhibitor | membrane potential fluorescence | activity change, negative = inhibition, % at 10 µM | hit rate 61% among 920 | AID 2777, 2010;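 active means rise or fall in signal beyond 3 SD of buffer-only wells in both replicate plates, either sign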;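 further: integrated kinetic ratio of fluorescence range over baseline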
# HEK293 MPD ctr 2-1 – nonspecific membrane potential effects, parental HEK293, confirmation, counter-screen for TRPC6 inhibitor project, cell-based, second counter screen; shares compounds with TRPC6 inhibitor; parental HEK293 membrane potential dye fluorescence; maximal acetylcholine challenge after compound addition; signal change vs control, % at 10 µM; hit rate 31% among 920; AID 2779, 2010;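 active means membrane potential signal moving either way by over 3 SD of the maximum-effect control, in both duplicate plates, meaning non-specific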
# HEK293 MPD ctr-1 – membrane potential modulation in parental HEK293, confirmation, counter-screen for TRPC6 inhibitor project, cell-based | shares compounds with TRPC6 inhibitor | parental HEK293 membrane potential dye fluorescence | membrane potential signal change, % at 10 µM | hit rate 60% among 920;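 active means membrane potential signal shifting up or down by more than 3 SD of buffer-only wells, on both duplicate plates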
# HEK293 MPD ctr-2 – parental HEK293 membrane potential modulation, confirmation, counter-screen for TRPC6 modulator project, cell-based | shares compounds with TRPC6 inhibitor | membrane potential dye fluorescence | membrane potential signal change, % at 10 µM | hit rate 51% among 2,400 | AID 488924, 2010;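 active means membrane potential signal moves up or down beyond 5 SD from buffer-only wells, on both duplicate plates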
# HEK293 MPD ctr 2-2 – second check of TRPC6 modulator effects in parental HEK293 cells; shares compounds with TRPC6 inhibitor; membrane potential dye fluorescence; after compound, maximal acetylcholine stimulation; inhibition, % at 10 µM; hit rate 14% among 2,400; AID 488926;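 active means membrane potential signal drops by more than 5 SD from the mean control signal, in both duplicate plates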
# TRPC4/MOR mod – TRPC4 modulation by TRPC6 hit compounds, confirmation, selectivity assay for TRPC6 modulator project, cell-based, HEK293 TRPC4/mu-opioid, membrane potential dye, mouse; shares compounds with TRPC6 inhibitor; membrane potential fluorescence; percent change from control (negative = decrease, positive = increase), % at 10 µM; hit rate 69% among 2,400; AID 488927, 2010;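 active means membrane potential signal moved up or down beyond 5 SD of buffer control wells, in both duplicate plates, actives on both sides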
# TRPC4 ctr inh 2 – second check of whether TRPC6 modulators also affect mouse TRPC4. shares compounds with TRPC6 inhibitor. HEK293 TRPC4/mu-opioid, membrane potential dye fluorescence; stimulated with maximal-effect DAMGO. inhibition, % at 10 µM. hit rate 55% among 2,400. AID 488928;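 active means drop in membrane potential signal beyond 5 SD of the control wells in both duplicate plates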;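 further: TRPC4 counter screen for TRPC6 hits run under conditions tuned for TRPC6 not TRPC4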
# TRPC6 inh conf – mouse TRPC6 channel inhibitors, confirmation, HEK293 cells, membrane potential dye, duplicate; hit rate 43% among 3,300; inhibition, % at 10 µM; shares compounds with TRPC6 inhibitor; ACh-evoked depolarization;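 active means fluorescence ratio falls more than 5 SD below the full-stimulation control mean, in both duplicate runs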;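 further: integrated fluorescence ratio of peak minus minimum over baseline after agonist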
# TRPC6 act confirm – mouse TRPC6 channel activators, confirmation, HEK293 cells, membrane potential dye, duplicate. shares compounds with TRPC6 inhibitor. AID 488961, 2010. activation, % at 10 µM. hit rate 11% among 2,800. HEK293-TRPC6 membrane potential dye fluorescence, FDSS;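 active means ratio signal rise beyond 5 SD above unstimulated control wells' mean, seen in both duplicate runs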
# A number is an active result; - = inactive; . = no result given; + = active, no number. An excerpt weighted towards active compounds, which were near 2.5% of everything screened.
SMILES,TRPC4 agonist,TRPC4 block,TRPC4 potent,TRPC6 inhibitor,TRPC6 act,Pemphigus Ab inh,HEK293 MPD ctr-2,HEK293 MPD ctr 2-2,TRPC4/MOR mod,TRPC4 ctr inh 2,TRPC6 inh conf,TRPC6 act confirm,others
CC(=O)Nc1ccc(C(=O)OCCC(C)C)cc1,-,-,-,-6.81,-,-,.,.,.,.,-,-,TRPC4 sel inh 2=-;TRPC4 spec=-;HEK293 MPD ctr 2-1=-;HEK293 MPD ctr-1=-
C=CCOc1ccc(Br)cc1CNC(C)(C)C,-,-,-,-6.1,-,-,214%,98%,52%,100%,80%,.,
COc1ccc(-c2[nH]c3ccccc3c2SCCN)cc1,-,-,-,-8.7,-,-,.,.,.,.,74%,-,TRPC4 sel inh 2=45%;TRPC4 spec=-16%;HEK293 MPD ctr 2-1=-;HEK293 MPD ctr-1=-262%
COc1cccc(OC)c1OCCNCC1COc2ccccc2O1 (configuration not stated),-,-,-,-5.59,-,-,144.0%,-,27.0%,38.5%,-,.,
Cn1cnnc1SCC(=O)NC1CCCN(Cc2ccccc2F)C1 (configuration not stated),-,-,-,-,-,-,.,.,.,.,.,.,
Cc1ccc(-c2csc(=Nc3cccnc3)n2CCCn2ccnc2)cc1C,-,-,-,-5.43,-,-,105.5%,-,15.0%,65.0%,43.5%,.,
Cc1cccc2sc(N(CCCN(C)C)C(=O)c3ccc4ncsc4c3)nc12,-,-,-,-5,-,-,-,-,-,78%,45%,-,
CCN(CC)CC(O)Cn1c(-c2cccc(Cl)c2)nc2cc(C)c(C)cc21 (configuration not stated),-,-,-,-6.51,-,.,-,-,-,74.0%,63.0%,-,
COc1ccc(-c2nnc(SCC(=O)Nc3ccc(C(=O)O)cc3)n2-c2ccc(Cl)cc2)cc1,-,-,-,-,-,-,.,.,.,.,.,.,
CCCCCCc1ccc(N2C[C@H](CCCCC)[C@@H](CC(=O)NCc3ccccc3)C2=O)cc1,-,-,-,-,22,-,344%,-,77%,-,-,169%,
c1ccc2[nH]c(NCCCN3CCOCC3)nc2c1,-,-,-,-,-,-,.,.,.,.,.,.,
CC(NC(=O)c1ccc(F)cc1)c1ccc2c(c1)CCCC2 (configuration not stated),-,-,-,-6.12,-,-,-,-,-,-,-,-,
Cc1ccc2c(c1)C(c1ccccc1)N(C(=O)c1cccc([N+](=O)[O-])c1)CC(=O)N2 (configuration not stated),-,-,-,-,-,-,.,.,.,.,.,.,
O=C(Nc1ccccn1)c1ccc2c(c1)S(=O)(=O)c1ccccc1C2=O,-,-,-,-,-,-,.,.,.,.,.,.,
CN(C)Cc1c(O)ccc2cc(-c3nc4ccccc4n3C)c(=O)oc12,-,-,-,-5.02,-,-,444.5%,-,-24.5%,-,-,-,
CCc1nc2ccc(C)cc2c(C(=O)NC2CCCCC2C)c1C (configuration not stated),-,-,-,-,14,-,426%,-,102%,31%,-,148%,
COCCSc1nc2sc3c(c2c(=O)n1-c1ccccc1)CCN(C)C3,-,-,-,-7.5,-,-,-108.0%,-,-22.0%,-,-,-,
O=C(O)c1cc2c(ccc3ccccc32)oc1=O,-,-,-,-,-,-,.,.,.,.,.,.,
COc1ccc(OC)c(C=NNC(=O)NN=Cc2cc(OC)ccc2OC)c1,.,.,.,.,.,-,.,.,.,.,.,.,
O=C(NNC(=S)NC1CCCCC1)c1sc2ccccc2c1Cl,-,-,-,-,-,-,.,.,.,.,.,.,
OC(CNCc1ccccc1)(c1ccc(F)cc1)c1ccc(F)cc1,-,-,-,-5.3,-,-,160%,-,36%,56%,-,.,
CC(Nc1nc(N2CCN(S(C)(=O)=O)CC2)nc2ccccc12)c1ccccc1 (configuration not stated),-,-,-,-6.05,-,-,-158.0%,-,-26.5%,52.0%,-,-,
Cc1cc2oc(=O)cc(-c3ccccc3)c2c(C)c1-c1ccc(CO)cc1,.,.,.,.,.,-,.,.,.,.,.,.,
COc1cc(/C=C2/CC/C(=C/c3ccc(O)c(OC)c3)C2=O)ccc1O,43,-,-,-,13.7,-,451.0%,149.0%,100.5%,-,-,97.0%,
COc1cc(OC)c(C(=O)N(CCc2ccccc2)Cc2ccccc2)cc1OC,-,-,-,-6.9,-,-,.,.,.,.,-,-,TRPC4 sel inh 2=-;TRPC4 spec=15%;HEK293 MPD ctr 2-1=-;HEK293 MPD ctr-1=9.0%
Cc1ccn2c(Nc3ccccc3C)c(-c3ccccn3)nc2c1,-,-,-,-5.7,-,-,-129.5%,-,-27.0%,81.0%,-,-,
